In experiment [1] the target is Opioid receptors; mu & delta (Rattus norvegicus) (UniProt P33533+P33535). In words: Selectivity for rat mu opioid receptor over rat delta opioid receptor. The experiment is classed as protein assay.
Experiment [2] has as its target T1, Delta-type opioid receptor (Mus musculus, UniProt P32300). Nature of the experiment: Agonist activity at delta opioid receptor in mouse vas deferens assessed as inhibition of electrically evoked muscle contractions. It is filed as functional, tissue-based. In outline:
(§1)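 Isolated tissue in organ baths of balanced physiological salt buffer, pH 7.5: male Hartley guinea pig ileum myenteric plexus longitudinal muscle (μ) or single mouse vas deferens (δ). Agonist inhibition of electrically evoked contractions; IC50 (nM) from dose–response curves, mean ± SE of five to six separate tissue preparations.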

The nature of experiment [3]: Ratio of pA2 for delta opioid receptor in MVD to pA2 for mu opioid receptor in GPI. It is filed as functional.
The target of experiment [4] is T2, Mu-type opioid receptor (Cavia porcellus, UniProt P97266). In words: Antagonist activity at mu opioid receptor in Hartley guinea pig intestine assessed as inhibition of DAMGO-induced effect on myenteric plexus longitudinal muscle contractions. It is filed as functional, tissue-based. The conditions noted are these: read-out: pA2 (converted).
T2 sequence (P97266 whole entry): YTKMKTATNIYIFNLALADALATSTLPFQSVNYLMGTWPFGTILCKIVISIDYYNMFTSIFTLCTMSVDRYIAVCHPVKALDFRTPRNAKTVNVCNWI
In experiment [5] the target is T1, Delta-type opioid receptor. Nature of the experiment: Antagonist activity at delta opioid receptor in mouse vas deferens assessed as inhibition of deltorphin 2-induced effect on muscle contractions. The experiment is classed as functional, tissue-based. The conditions noted are these: read-out: pA2 (converted).
The target in experiment [6] is Mu-type opioid receptor (Rattus norvegicus, UniProt P33535). Nature of the experiment: Displacement of [3H]DAMGO from mu opioid receptor in rat brain P2 synaptosome. It is filed as tissue-based. Background: Displacement assays read how much labelled ligand stays bound in the presence of the test substance.
Sequence of Mu-type opioid receptor (Rattus norvegicus, UniProt P33535) (P33535 whole entry): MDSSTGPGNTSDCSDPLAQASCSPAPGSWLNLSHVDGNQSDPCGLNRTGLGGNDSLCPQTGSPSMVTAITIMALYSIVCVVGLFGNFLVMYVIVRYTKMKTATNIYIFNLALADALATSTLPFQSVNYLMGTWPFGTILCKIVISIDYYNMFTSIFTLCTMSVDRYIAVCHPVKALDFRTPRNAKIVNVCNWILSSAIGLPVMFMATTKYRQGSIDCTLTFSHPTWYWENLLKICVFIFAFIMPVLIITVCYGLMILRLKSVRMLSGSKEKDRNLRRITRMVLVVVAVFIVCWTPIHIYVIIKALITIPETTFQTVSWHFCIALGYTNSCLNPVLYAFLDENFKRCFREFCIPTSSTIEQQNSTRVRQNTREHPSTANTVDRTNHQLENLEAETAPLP
Experiment [7] addresses T2, Mu-type opioid receptor. Nature of the experiment: Agonist activity at mu opioid receptor in Hartley guinea pig intestine assessed as inhibition of electrically evoked myenteric plexus longitudinal muscle contractions. It is filed as functional, tissue-based. Put shortly:
as §1

Experiment [8] deals with Mu-type opioid receptor (Cavia porcellus) (UniProt P97266). In words: Agonist activity at mu opioid receptor in Hartley guinea pig intestine assessed as inhibition of electrically evoked myenteric plexus longitudinal muscle contractions at 10000 nM. The experiment is classed as functional, tissue-based.
Sequence of Mu-type opioid receptor (Cavia porcellus) (P97266 whole entry): as the sequence (P97266 whole entry) above
For experiment [9], the target named is Delta-type opioid receptor (Rattus norvegicus, UniProt P33533). In words: Displacement of [3H]deltorphin 2 from delta opioid receptor in rat brain P2 synaptosome. It is filed as tissue-based.
Sequence of Delta-type opioid receptor (Rattus norvegicus, UniProt P33533) (P33533 whole entry): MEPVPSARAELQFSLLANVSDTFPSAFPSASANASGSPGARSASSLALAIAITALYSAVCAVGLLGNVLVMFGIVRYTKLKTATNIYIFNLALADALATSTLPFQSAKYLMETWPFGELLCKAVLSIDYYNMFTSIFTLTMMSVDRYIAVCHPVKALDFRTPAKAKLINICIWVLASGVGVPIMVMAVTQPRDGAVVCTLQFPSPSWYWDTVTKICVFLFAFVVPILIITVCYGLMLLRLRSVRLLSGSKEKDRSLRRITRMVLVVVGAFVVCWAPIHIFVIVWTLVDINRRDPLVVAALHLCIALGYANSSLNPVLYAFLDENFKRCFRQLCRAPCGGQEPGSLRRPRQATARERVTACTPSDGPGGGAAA
Experiment [10] has as its system Mus musculus. In words: Inhibition of morphine-induced antinociception in mouse at 0.148 ng, icv after 10 mins by hot plate test. The experiment is classed as functional, organism-based. In outline:
(§2)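 Male mice received morphine 4 mg/kg sc, then test compound icv 5 min later. Hot plate at 55.0 °C; latency to hind-paw licking or shaking, baseline 15 s, cut-off 30 s, read 10 min after icv dosing. Results as %MPE. AD50 is the dose blocking 50% of morphine antinociception at 10 min; 95% confidence limits; n = 10–17 mice per point.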
(In general: Hot-plate and tail-flick tests time the reaction to a heat stimulus.)

For experiment [11], the target named is Delta-type opioid receptor (Mus musculus) (UniProt P32300). In words: Agonist activity at delta opioid receptor in mouse vas deferens assessed as inhibition of electrically evoked muscle contractions at 10000 nM. The experiment is classed as functional, tissue-based.
Sequence of Delta-type opioid receptor (Mus musculus) (P32300 whole entry): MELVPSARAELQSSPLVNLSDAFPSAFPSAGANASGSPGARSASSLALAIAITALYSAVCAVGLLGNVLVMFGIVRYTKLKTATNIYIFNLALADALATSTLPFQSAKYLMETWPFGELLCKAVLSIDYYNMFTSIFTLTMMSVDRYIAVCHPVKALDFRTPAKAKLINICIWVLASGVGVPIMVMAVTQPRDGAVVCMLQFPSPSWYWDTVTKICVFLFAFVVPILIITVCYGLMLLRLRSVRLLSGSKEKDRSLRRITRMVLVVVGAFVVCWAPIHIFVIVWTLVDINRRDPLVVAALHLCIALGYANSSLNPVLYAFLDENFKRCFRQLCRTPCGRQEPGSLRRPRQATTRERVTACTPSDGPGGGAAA
For experiment [12], the system named is Mus musculus. In words: Inhibition of morphine-induced spinal antinociception in intracerebroventricularly dosed mouse by tail-flick test. The experiment is classed as functional, organism-based. Put shortly:
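Male mice given morphine 4 mg/kg sc, then compound icv 5 min later. Tail-flick latency measured to radiant heat, baseline 2–3 s, cut-off 8 s.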

Experiment [13] has as its system Mus musculus. In words: Inhibition of morphine-induced antinociception in mouse at 2.38 ng, icv after 10 mins by hot plate test. It is filed as functional. In outline: as §2
Another experiment deals with Hippocampus. Nature of the experiment: Inhibition of ethanol-induced frequency of spontaneous inhibitory post-synaptic currents in rat hippocampal neurons by patch clamp technique at 300 nM. The experiment is classed as functional. Put shortly: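 Rat hippocampal slices (300 µm), held in oxygenated ACSF 60 min at room temperature. Whole-cell patch clamp of CA1 pyramidal cells at −70 mV. GABAA IPSCs isolated with 50 µM AP5 and 20 µM DNQX. Recording periods of 10 min each: baseline, then 60 mM EtOH, then compound in EtOH. n = 6 slices; paired t-tests.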

The structures appear in SMILES notation. Calls of active or inactive are those of the source. A value given as a limit tells only on which side of the number the result lay.

The text below walks through data of ChEMBL document CHEMBL1146321, “Transformation of mu-opioid receptor agonists into biologically potent mu-opioid receptor antagonists” (Bioorg Med Chem, 2007).

T1 sequence (P32300 whole entry): as above
Sequence of Opioid receptors; mu & delta (Rattus norvegicus) (P33533 whole entry, looked up): as the sequence (P33533 whole entry) above
Sequence of Opioid receptors; mu & delta (Rattus norvegicus) (P33535 whole entry, looked up): as the sequence (P33535 whole entry) above

For the compound `C=CCN[C@@H](Cc1ccc(O)cc1)C(=O)N1CCC[C@H]1C(=O)N[C@@H](Cc1ccccc1)C(=O)N[C@@H](Cc1ccccc1)C(N)=O`, the Ratio Ki in experiment [1] was 57.

`C=CCN[C@@H](Cc1c(C)cc(O)cc1C)C(=O)N1CCC[C@H]1C(=O)N[C@@H](Cc1ccccc1)C(=O)N[C@@H](Cc1ccccc1)C(N)=O`: the IC50 (in experiment [2]; at Mu-type opioid receptor [7]) was > 10000 nM throughout. Besides, the Ratio pA2 in experiment [3] amounted to 186. The Kb at Mu-type opioid receptor [4] is 2.57 nM; in experiment [5] it was 479 nM. In addition, the values for the Ki (at Mu-type opioid receptor [6]; in experiment [9]) were 0.45 nM and 560 nM, respectively. Besides, the inhibition in experiment [8] amounted to 49.3%; in experiment [11], 42.8%. For the same compound, the Ratio Ki in experiment [1] amounted to 1240. The outcome in the experiment with Mus musculus [10] and in the experiment with Mus musculus [12] was inactive.

Compound `C=CCN1CC[C@]23c4c5ccc(O)c4O[C@H]2C(=O)CC[C@@]3(O)[C@H]1C5` [NALOXONE] returned an AD50 in the experiment with Mus musculus [13] of 2.38 ng.

Take `C=CCN[C@@H](Cc1c(C)cc(O)cc1C)C(=O)N1CCC[C@H]1C(=O)N[C@@H](Cc1c[nH]c2ccccc12)C(=O)N[C@@H](Cc1ccccc1)C(N)=O`: the IC50 (in experiment [2]; on Mu-type opioid receptor [7]) was > 10000 nM each time. Also, the inhibition at 0.3 µM with Hippocampus amounted to 26%. Besides, the Ratio pA2 in [3] worked out at 7.2. Also, the figures for the Kb (on Mu-type opioid receptor [4]; in experiment [5]) were 6.61 nM and 47.9 nM, respectively. Besides, the values for the inhibitory constant (Ki) (on Mu-type opioid receptor [6]; in experiment [9]) were 0.26 nM and 10.3 nM, respectively. Further, the inhibition in experiment [8] amounted to 49%; in experiment [11], 37.5%. For the same compound, the Ratio Ki in [1] came out at 40.

As to `Cc1cc(O)cc(C)c1C[C@H](N)C(=O)N1CCC[C@H]1C(=O)N[C@@H](Cc1c[nH]c2ccccc12)C(=O)N[C@@H](Cc1ccccc1)C(N)=O`, the values for the IC50 (in experiment [2]; at Mu-type opioid receptor [7]) were > 10000 nM and 0.27 nM, respectively. The Kb in [5] was 2.51 nM. Besides, the Ki is 0.054 nM at Mu-type opioid receptor [6] and 5.6 nM in experiment [9]. The Ratio Ki in experiment [1] was 104. In [11], the inhibition was 21.6%.

Take `C=CCNC(=O)[C@H](Cc1ccccc1)NC(=O)[C@H](Cc1ccccc1)NC(=O)[C@@H]1CCCN1C(=O)[C@H](Cc1ccc(O)cc1)NCC=C`: the Ratio Ki in experiment [1] was determined as 6.

In general, IC50 refers to the midpoint of a concentration-inhibition curve. The term Ki denotes a measure of affinity in units of concentration, obtained from inhibition or displacement. A lower Ki goes with higher affinity. In general, inhibition refers to the drop in the measured response relative to a control, in per cent.
